{"source": "paper PMC5771842", "about": "(Nature chemical biology, 2018)", "key": {"MC99IIIBΔTat-Rev HIV-1": {"test_system": "MC99IIIBΔTat-Rev HIV-1", "assay": "HIV cytoprotection assay", "type": "cell-based", "settings": "CEM 1A2 tat/rev++ cells", "procedure,_shortened": "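CEM 1A2 tat/rev++ cells, which die on HIV infection, grown in RPMI-1640 with 20% FBS, bicarbonate and antibiotic-antimycotic at 37°C, 5% CO2; 12,500 cells/well. Test compound added in DMSO, then HIV-1 MC99IIIBΔTat-Rev; 4-day incubation. MTT added for 1–2 h, formazan dissolved in DMSO, absorbance read at 590 nm. Triplicate per dose; infected, uninfected, media-only and AZT controls. IC50/CC50 estimated by eye.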"}, "[1]": {"test_system": "CEM 1A2 tat/rev++ T-cells", "assay": "HIV cytoprotection assay", "type": "cell-based, human", "settings": "CEM 1A2 T cells"}}, "note": "“Also recorded” adds a separate entry of the source."}
{"substance": "divamide C [Compound 3]", "values": [{"measurement": "anti-HIV activity (cytoprotection), in words", "setting": "MC99IIIBΔTat-Rev HIV-1", "value": "essentially inactive; also recorded: neither cytotoxic nor anti-HIV activities; also recorded: lacked any detectable cytoprotection"}, {"measurement": "cytotoxicity, in words", "setting": "[1]", "value": "neither cytotoxic nor anti-HIV activities"}]}
